Measured values taken from ChEMBL document CHEMBL3352728, “Synthesis and biological evaluation of 1,2,3-triazole linked aminocombretastatin conjugates as mitochondrial mediated apoptosis inducers” (Bioorg Med Chem, 2014).
The source made the active and inactive calls. The calls are words filed in the database; no cut-off is given here.

How the values were obtained:
A549 [1] = assay: Cytotoxicity against human A549 cells after 48 hrs by MTT assay; assay type: functional, cell-based; settings: A549, 48 h
Method in brief: (§1)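 MTT assay. Cells seeded at 1×10^4 per well in DMEM with 10% FBS and grown 24 h at 37 °C under CO2. Compounds diluted in medium, vehicle control included, 48 h exposure. MTT (5 mg/mL stock) added for 4 h, formazan dissolved in DMSO, absorbance read at 570 nm. IC50 taken as the average of three independent experiments.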

ACHN = assay: Cytotoxicity against human ACHN cells after 48 hrs by MTT assay; assay type: functional, cell-based; method in brief: as §1
HeLa = assay: Cytotoxicity against human HeLa cells after 48 hrs by MTT assay; assay type: functional, cell-based; method in brief: as §1
HepG2 = assay: Cytotoxicity against human HepG2 cells after 48 hrs by MTT assay; assay type: functional, cell-based; settings: HepG2, 48 h; method in brief: as §1
MCF7 = assay: Cytotoxicity against human MCF7 cells after 48 hrs by MTT assay; assay type: functional, cell-based; settings: MCF7, 48 h; method in brief: as §1
Tubulin (Homo sapiens) [2] = biological target: T1, Tubulin (Homo sapiens) (UniProt P68371+Q9H4B7+P0DPH7+P68366+Q13509+Q71U36+P04350+Q3ZCM7+P07437+P68363+Q9BQE3+Q6PEY2+Q13885+Q9BVA1+Q9BUF5); assay: Binding affinity to tubulin (unknown origin) incubated for 60 mins by colchicine competition assay; assay type: protein-complex assay
Method in brief: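 Tubulin (3 μM) incubated with test agents (5, 10, 15, 20 μM) with and without 3 μM colchicine in 30 mM Tris buffer, 60 min at 37 °C. Tubulin–colchicine fluorescence read at ex 350/em 435 nm. Compound-alone signal subtracted from the compound+colchicine signal, Tris blank subtracted, values normalized to DMSO control. CA-4 positive control, taxol negative control.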

A549 [3] = assay: Induction of cell cycle arrest in human A549 cells assessed as accumulation at G0/G1 phase at 50 nM after 48 hrs by propidium iodide staining based flow cytometry (reference value: 87.75%); assay type: functional
A549 [4] = assay: Induction of cell cycle arrest in human A549 cells assessed as accumulation at S phase at 25 nM after 48 hrs by propidium iodide staining based flow cytometry (reference value: 4.69%); assay type: functional
A549 [5] = assay: Induction of DNA fragmentation in human A549 cells at 25 nM incubated for 48 hrs by agarose gel electrophoresis method; assay type: functional, cell-based
Method in brief: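 A549 cells (1×10^6) plated for 24 h, then exposed to 25 nM for 48 h. Cells pelleted and lysed. Lysate treated with SDS and RNase A for 2 h at 56 °C, then proteinase K for 2 h at 37 °C. DNA precipitated with ammonium acetate and cold ethanol, redissolved in TE buffer, and laddering run on 2% agarose gel.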

A549 [6] = assay: Induction of cell cycle arrest in human A549 cells assessed as accumulation at G2/M phase at 25 nM after 48 hrs by propidium iodide staining based flow cytometry (reference value: 6.15%); assay type: functional
A549 [7] = assay: Induction of apoptosis in human A549 cells assessed as caspase-3 activation at 50 nM incubated for 48 hrs by ELISA method; assay type: functional
Method in brief: (§2)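 A549 cells treated 48 h at 25 or 50 nM, with CA-4 at 50 nM as reference. Cells pelleted, PBS-washed, lysed 15 min and centrifuged. Supernatant assayed with a colorimetric caspase-3 kit. Mean ± SD from two experiments, each in triplicate.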

Tubulin = assay: Inhibition of tubulin (unknown origin) polymerization incubated for 1 hr by fluorescence assay; assay type: protein-complex assay, Homo sapiens
A549 [8] = assay: Induction of cell cycle arrest in human A549 cells assessed as accumulation at G2/M phase at 50 nM after 48 hrs by propidium iodide staining based flow cytometry (reference value: 6.15%); assay type: functional
A549 [9] = assay: Induction of apoptosis in human A549 cells assessed as caspase-3 activation at 25 nM incubated for 48 hrs by ELISA method; assay type: functional; method in brief: as §2
A549 [10] = assay: Induction of cell cycle arrest in human A549 cells assessed as accumulation at S phase at 50 nM after 48 hrs by propidium iodide staining based flow cytometry (reference value: 4.69%); assay type: functional
A549 [11] = assay: Induction of mitochondrial membrane potential loss in human A549 cells at 25 nM incubated for 48 hrs by JC1 dye staining based fluorescence assay; assay type: functional, cell-based
Method in brief: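 A549 cells exposed to 25 nM for 48 h, then loaded with JC-1 for 20 min at 37 °C. JC-1 green monomer emission (525 nm) compared with red aggregate emission (590 nm) to read depolarization. CA-4 at 25 nM included.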

A549 [12] = assay: Induction of apoptosis in human A549 cells assessed as chromatin condensation at 25 nM incubated for 48 hrs by Hoechst staining based fluorescent microscopy; assay type: functional, cell-based
Method in brief: (§3)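 A549 cells, 10,000 per coverslip, cultured 24 h, then exposed to 25 nM for 48 h. Stained with Hoechst 33258 (0.5 mg/mL) for 30 min at 37 °C and washed in PBS. Random fields imaged by fluorescence microscopy and scored qualitatively for chromatin condensation, nuclear fragmentation and apoptotic bodies.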

A549 [13] = assay: Induction of cell cycle arrest in human A549 cells assessed as accumulation at subG1 phase at 50 nM after 48 hrs by propidium iodide staining based flow cytometry (reference value: 1.41%); assay type: functional
A549 [14] = assay: Induction of apoptosis in human A549 cells assessed as nuclear fragmentation at 25 nM incubated for 48 hrs by Hoechst staining based fluorescent microscopy; assay type: functional, cell-based; method in brief: as §3
A549 [15] = assay: Induction of apoptosis in human A549 cells assessed as apoptotic bodies level at 25 nM incubated for 48 hrs by Hoechst staining based fluorescent microscopy; assay type: functional, cell-based; method in brief: as §3
A549 [16] = assay: Induction of ROS generation in human A549 cells at 25 nM incubated for 48 hrs by DCFH-DA staining based fluorescence assay; assay type: functional, cell-based
Method in brief: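 A549 cells exposed to 25 nM for 48 h, then loaded with 5 μM DCFH-DA for 30 min at 37 °C. DCF fluorescence read at ex 485/em 530 nm. CA-4 at 25 nM run in parallel.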

Tubulin (Homo sapiens) [17] = biological target: T1, Tubulin (Homo sapiens); assay: Inhibition of tubulin (unknown origin) polymerization at 3 uM incubated for 1 hr by fluorescence assay; assay type: protein-complex assay
Method in brief: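 Fluorescence-reporter tubulin polymerization kit. PEM buffer with […], compounds at 3 μM final concentration. Fluorescence followed at ex 360/em 420 nm for 1 h at 37 °C. CA-4 positive control. Mean ± SD from two experiments, each in triplicate.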

A549 [18] = assay: Induction of cell cycle arrest in human A549 cells assessed as accumulation at subG1 phase at 25 nM after 48 hrs by propidium iodide staining based flow cytometry (reference value: 1.41%); assay type: functional
A549 [19] = assay: Induction of microtubule network disruption in human A549 cells at 25 nM incubated for 48 hrs by immunohistochemistry; assay type: cell-based
Method in brief: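 A549 cells on glass coverslips exposed to 25 nM for 48 h, with CA-4 at 25 nM in parallel. Fixed in 3% paraformaldehyde/0.02% glutaraldehyde and permeabilized in methanol overnight at 4 °C. Blocked with 1% BSA, stained with mouse anti-tubulin primary and FITC-labelled anti-mouse IgG, and examined by fluorescence microscopy for microtubule network integrity.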

A549 [20] = assay: Induction of cell cycle arrest in human A549 cells assessed as accumulation at G0/G1 phase at 25 nM after 48 hrs by propidium iodide staining based flow cytometry (reference value: 87.75%); assay type: functional

| Structure (SMILES) | IC50 (A549 [1]) [nM] | IC50 (ACHN) [nM] | IC50 (HeLa) [nM] | IC50 (HepG2) [nM] | IC50 (MCF7) [nM] | other results |
| --- | --- | --- | --- | --- | --- | --- |
| COc1cc(/C=C\c2cc(OC)c(OC)c(OC)c2)cc(NC(=O)c2cn(Cc3ccc(F)cc3)nn2)c1OC | 66 | 3090 | 320 | 1360 | 897 | – |
| COc1cccc(Cn2cc(C(=O)Nc3cc(/C=C\c4cc(OC)c(OC)c(OC)c4)cc(OC)c3OC)nn2)c1 | 406 | 2890 | 570 | 513 | 1270 | – |
| COc1ccc(/C=C\c2cc(OC)c(OC)c(OC)c2)cc1NC(=O)c1cn(Cc2cc(OC)c(OC)c(OC)c2)nn1 | 89 | 2040 | 190 | 620 | 1510 | – |
| COc1ccc(/C=C\c2cc(OC)c(OC)c(OC)c2)c(NC(=O)c2cn(Cc3ccc(F)cc3)nn2)c1O | 568 | 3390 | 330 | 354 | 1860 | – |
| COc1cccc(Cn2cc(C(=O)Nc3c(/C=C\c4cc(OC)c(OC)c(OC)c4)ccc(OC)c3O)nn2)c1 | 1620 | 9510 | 4570 | 1950 | 1940 | – |
| CC(=O)O[C@H]1C(=O)[C@@]2(C)[C@H]([C@H](OC(=O)c3ccccc3)[C@]3(O)C[C@H](OC(=O)[C@H](O)[C@@H](NC(=O)c4ccccc4)c4ccccc4)C(C)=C1C3(C)C)[C@]1(OC(C)=O)CO[C@@H]1C[C@@H]2O | – | – | – | – | – | Activity (Tubulin (Homo sapiens) [2]): inactive |
| COc1ccc(/C=C\c2cc(OC)c(OC)c(OC)c2)cc1NC(=O)c1cn(Cc2cccc(Oc3ccccc3)c2)nn1 | 2570 | 5740 | 3230 | 3720 | 4190 | – |
| COc1ccc(/C=C\c2cc(OC)c(OC)c(OC)c2)c(NC(=O)c2cn(Cc3cc(OC)c(OC)c(OC)c3)nn2)c1O | 830 | 5130 | 770 | 1700 | 2400 | – |
| COc1ccc(Cn2cc(C(=O)Nc3c(/C=C\c4cc(OC)c(OC)c(OC)c4)ccc(OC)c3O)nn2)cc1 | 1450 | 5890 | 3540 | 1200 | 2620 | – |
| COc1ccc(/C=C\c2cc(OC)c(OC)c(OC)c2)cc1NC(=O)c1cn(Cc2ccc(F)cc2)nn1 | 53 | 1660 | 68 | 58 | 597 | Activity (A549 [3]): 61.99%; Activity (A549 [4]): 5.49%; Activity (A549 [5]): Active; Activity (Tubulin (Homo sapiens) [2]): Active; Activity (A549 [6]): 17.57%; fold change (FC) (A549 [7]): 3; IC50 (Tubulin): 1160 nM; Activity (A549 [8]): 25.73%; fold change (FC) (A549 [9]): 3; Activity (A549 [10]): 7.93%; Activity (A549 [11]): Active; Activity (A549 [12]): Active; Activity (A549 [13]): 4.36%; Activity (A549 [14]): Active; Activity (A549 [15]): Active; Activity (A549 [16]): Active; inhibition (Tubulin (Homo sapiens) [17]): 66.8%; Activity (A549 [18]): 1.52%; Activity (A549 [19]): Active; Activity (A549 [20]): 75.42% |
| COc1cc(/C=C\c2cc(OC)c(OC)c(OC)c2)cc(NC(=O)c2cn(Cc3cc(OC)c(OC)c(OC)c3)nn2)c1OC | 181 | 4760 | 720 | 3390 | 1380 | – |
| COc1ccc(/C=C\c2cc(OC)c(OC)c(OC)c2)cc1O [COMBRETASTATIN A4] | 52 | 5 | 18 | – | – | Activity (A549 [3]): 61.32%; Activity (Tubulin (Homo sapiens) [2]): Active; Activity (A549 [8]): 26.48%; Activity (A549 [10]): 8.09%; Activity (A549 [13]): 4.11%; Activity (A549 [19]): Active |
| COc1ccc(Cn2cc(C(=O)Nc3cc(/C=C\c4cc(OC)c(OC)c(OC)c4)ccc3OC)nn2)cc1 | 2140 | 3310 | 2950 | 2080 | 3720 | – |
| COc1ccc(/C=C\c2cc(OC)c(OC)c(OC)c2)c(NC(=O)c2cn(Cc3cccc(Oc4ccccc4)c3)nn2)c1O | 3630 | 7410 | 5010 | 4680 | 4260 | – |
| COc1cccc(Cn2cc(C(=O)Nc3cc(/C=C\c4cc(OC)c(OC)c(OC)c4)ccc3OC)nn2)c1 | 1860 | 5270 | 1140 | 1800 | 1610 | – |
| COc1cc(/C=C\c2cc(OC)c(OC)c(OC)c2)cc(NC(=O)c2cn(Cc3cccc(Oc4ccccc4)c3)nn2)c1OC | 2680 | 6610 | 5880 | 3990 | 4260 | – |
